HIV Env fusion: inhibitors of HIV Env-mediated cell fusion; HeLa-JRFL Env/CEM21 cell fusion, luciferase; inhibition, % at 12.3 µM; 1.1% of 360,000 active; AID 651610;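 active = mean replicate inhibition score of at least 50 and every replicate individually at or above 50; inconclusive = only one of the two criteria met; inactive = mean below 50 and not all replicates reaching 50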;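 note: 0% = plate neutral controls and 100% = maraviroc near 300 nM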
PfHsp90 yeast 2: inhibits growth of yeast expressing Plasmodium falciparum Hsp90; 0.32% of 310,000 active; inhibition, % at 9.4 µM; S. cerevisiae expressing PfHsp90, BacTiter-Glo ATP, 48 h; yeast lacking PDR1 and PDR3 efflux regulators;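 active = every replicate shows inhibition above about 80%, whatever the replicate mean, limit read from the data; inconclusive = mean inhibition reaches the set limit but some replicate falls short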;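 note: 0% = DMSO neutral controls and 100% = 20 µM radicicol positive controls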
N-glyco inh: blocks N-linked glycosylation in D54 reporter cells; D54 ERlucT glycosylation luciferase reporter, 24 h; percent of 100 nM tunicamycin response; reporter increase, % at 12.5 µM; 0.23% of 360,000 active; AID 588692;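 active = mean luciferase reporter signal, scaled so untreated is 0 and the glycosylation-blocking control 100, at or above a set limit in every replicate; inconclusive = mean reaches the limit but not every replicate does; inactive = mean below the limit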;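 note: luciferase carries N-glycosylation sites so blocking glycosylation raises the light; 0% = median of neutral control wells and 100% = median of 100 nM tunicamycin wells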
Arr AP2 block: human beta-arrestin and AP2 interaction inhibition; inhibition, % at 10 µM; AID 504490; 0.31% of 340,000 active; FITC-arrestin peptide / GST-AP2 beads, flow cytometry; AP2 beta2 appendage carries R879A mutation;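 active = inhibition above a set limit, near 3 SD of compounds lacking own fluorescence, cut at about 54% in these data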;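 note: plate controls were DMSO wells for no effect and 5 µM unlabelled arrestin peptide for full effect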
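system = GST-tagged AP2 beta2-adaptin appendage (R879A) on 4 µm glutathione beads | reagent = FITC-labelled arrestin peptide probe, 50 nM final | schedule = compound with beads 12 min RT, then probe 1 h RT | signal = HyperCyt-sampled flow cytometry, FL1 channel, ex 488/em 535 nm | read-out = percent response from loss of bead-bound FITC fluorescence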
PAX8 inh HTS: inhibitors of PAX8 transcriptional activity in RMG-I cells; RMG-I TPO-luciferase reporter, SteadyGlo, 24 h; inhibition, % at 12.6 µM; 1.2% of 360,000 active; AID 652154;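 active = mean replicate inhibition at least 60% with every replicate also reaching 60%; inconclusive = only one of the two criteria is met; inactive = mean below 60% and not all replicates reaching 60%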;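 note: luciferase light reporting Pax8 driven TPO promoter activity; plate controls were median of neutral control wells for no effect and mitoxantrone controls for full effect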
Rtt109 HAT inh: inhibitors of Candida albicans Rtt109/Vps75 histone acetyltransferase; Q5AAJ8; purified Rtt109/Vps75, ThioGlo CoA-SH fluorescence, 4 h; inhibition, % at 34.9 µM; 0.16% of 330,000 active;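 active = inhibition of at least 50% in every replicate; inconclusive = best replicate reaches 50% inhibition but some replicates fall short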
Target sequence (Q5AAJ8 whole entry, looked up): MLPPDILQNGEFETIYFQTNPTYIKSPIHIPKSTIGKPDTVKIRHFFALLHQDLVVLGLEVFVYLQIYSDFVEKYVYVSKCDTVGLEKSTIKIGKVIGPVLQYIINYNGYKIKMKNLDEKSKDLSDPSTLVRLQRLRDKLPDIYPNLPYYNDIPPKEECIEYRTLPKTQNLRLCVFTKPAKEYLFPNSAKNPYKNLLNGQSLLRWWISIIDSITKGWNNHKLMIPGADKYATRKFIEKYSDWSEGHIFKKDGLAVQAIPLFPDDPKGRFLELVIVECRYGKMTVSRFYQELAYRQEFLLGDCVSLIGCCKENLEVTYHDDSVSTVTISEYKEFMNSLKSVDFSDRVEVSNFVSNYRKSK
* = called active by the depositor; u = inconclusive; x = no result shown; ! = not active in a repeat; [ ] = another dose, or the depositor's remark. Shown are actives, neighbours in structure and some others; about 2.3% of the full set was active somewhere.

SMILES | HIV Env fusion | PfHsp90 yeast 2 | N-glyco inh | Arr AP2 block | PAX8 inh HTS | Rtt109 HAT inh
C[C@H]1CN([C@@H](C)CO)S(=O)(=O)c2ccc(C#CCN(C)C)cc2O[C@H]1CN(C)CC1CC1 | -47[16.7 µM] | x | x | x | x | x
Nc1nc(C(=O)N2CCOCC2)nn1S(=O)(=O)c1ccc(Cl)cc1 | -56 | -4 | 2 | 10 | 11 | 0
CN1CC(c2ccccc2)C2(SC(=S)N(Cc3ccco3)C2=O)C12C(=O)Nc1ccccc12 (stereo not drawn) | 77* | x | -7 | 1 | x | -11
COc1cccc(S(=O)(=O)N(C)C[C@@H]2OCc3ccccc3-c3c(n(C)c4ccccc34)C(=O)N([C@H](C)CO)C[C@@H]2C)c1 | 55*[16.7 µM] | x | x | x | 75* | x
C[C@H](CO)N1C[C@H](C)[C@H](CN(C)C)Oc2ccc(NC(=O)Cc3ccccc3)cc2C1=O | x | x | x | x | -12 | x
CCC(=O)NC1=C(NC(C)c2ccccc2)C(=O)c2ccccc2C1=O (stereo not drawn) | x | 4 | 6 | 4 | x | -7
C[C@H](CO)N1C[C@H](C)[C@@H](CN(C)C(=O)Nc2ccc3c(c2)OCO3)Oc2ccc(NC(=O)Nc3ccc4c(c3)OCO4)cc2CC1=O | x | x | x | x | 2 | x
Cc1n[nH]c(C)c1S(=O)(=O)N(CC(=O)NC1CCCC1)c1ccc(C(C)C)cc1 | 86* | -9 | -2 | 7 | -12 | 17
CCC(=O)N1CC(=O)N2[C@@H](CO)[C@H](c3ccc(C#Cc4cccnc4)cc3)[C@@H]2C1 | x | x | x | x | -14 | x
COc1ccc(N2CCN(C(=O)c3ccc(NS(=O)(=O)c4ccccc4)cc3)CC2)cc1 | x | 11 | -1 | -8 | x | 4
C[C@@H]1CCCCO[C@@H](CN(C)C)[C@H](C)CN([C@H](C)CO)C(=O)c2cc(NS(=O)(=O)c3ccc(Cl)cc3)ccc2O1 | -17[16.7 µM] | x | x | x | -6 | x
C[C@H](CO)N1C[C@H](C)[C@H](CN(C)S(=O)(=O)c2ccccc2)Oc2ccc(NS(=O)(=O)c3ccccc3)cc2CC1=O | 91*[16.7 µM] | x | x | x | -3 | x
CNC(=O)C[C@@H]1CC[C@H]2[C@H](COc3ccc(NC(=O)Nc4ccccc4OC)cc3C(=O)N2C)O1 | -8[16.7 µM] | x | x | x | 6 | x
CC(C)C[C@H](NC(=O)c1nc[nH]c1C(=O)N[C@@H](CC(C)C)C(=O)OC(C)(C)C)C(=O)OC(C)(C)C | 70* | -5 | -1 | 31 | 66* | -3
Cc1ccc(S(=O)(=O)N/N=C\C=C\c2ccccc2)cc1 | x | 6 | -3 | -4 | x | 51*
Cc1nn(C)cc1NC(=O)C[C@@H]1CC[C@@H]2[C@H](COc3ccc(NC(=O)C(C)C)cc3C(=O)N2C)O1 | 11[16.7 µM] | x | x | x | -16 | x
CC(=O)n1cc(N(C(=O)CCl)c2ccccc2)c2ccccc21 | -7 | 11 | -4 | -12 | 109* | -2
COc1ccccc1S(=O)(=O)N1CC[C@@H]2[C@H](CO)Nc3ccc(-c4ccc(F)cc4)cc3[C@@H]21 | x | x | x | x | 67* | x
CCNC(=O)Nc1ccc2c(c1)C(=O)N(C)[C@H]1CC[C@H](CC(=O)NCc3ccc(F)cc3)O[C@H]1CO2 | 11[16.7 µM] | x | x | x | 3 | x
C[C@@H]1CN([C@@H](C)CO)C(=O)c2cc(NC(=O)c3ccccc3)ccc2O[C@@H](C)CCCCO[C@H]1CN(C)CC1CCCCC1 | 63*[16.7 µM] | x | x | x | -18 | x
CO[C@H]1CN(C)C(=O)c2ccc(NC(C)=O)cc2OC[C@H](C)N(Cc2ccccn2)C[C@H]1C | 4[16.7 µM] | x | x | x | -17 | x
CC[C@H](C)C(=O)O[C@H]1C[C@@H](C)C=C2C=C[C@H](C)[C@H](CC[C@@H]3C[C@@H](O)CC(=O)O3)[C@H]21 | x | 7 | 69*! | 18 | 4 | 9
C[C@@H]1CN([C@H](C)CO)C(=O)c2cccc(NS(=O)(=O)c3cccs3)c2O[C@H]1CN(C)Cc1ccccc1 | -48 | 14 | -1 | x | 14 | 6
Cn1ncc2c(Nc3cccc(Cl)c3)nc(Nc3cccc(Cl)c3)nc21 | 13 | 108* | -3 | -4 | -3 | -2
CC(=O)OCC1OC(n2cc(F)c(=O)[nH]c2=O)C(OC(C)=O)C1OC(C)=O (stereo not drawn) | u | 1 | 0 | -7 | 16 | -1
SMILES | HIV Env fusion | PfHsp90 yeast 2 | N-glyco inh | Arr AP2 block | PAX8 inh HTS | Rtt109 HAT inh
CN1C[C@H]2[C@@H](c3ccccc31)[C@@H](CO)N2C(=O)C1CCCCC1 | x | x | x | x | 10 | x
CCCC#Cc1cnc2c(c1)C(=O)N([C@@H](C)CO)C[C@@H](C)[C@H](CN(C)C(=O)NCCC)O2 | 11[16.7 µM] | x | x | x | x | x
CN1C(=O)c2cc(NC(=O)c3cscn3)ccc2OC[C@H]2O[C@H](CC(=O)NCc3ccc(Cl)c(Cl)c3)CC[C@@H]21 | u | x | x | x | -3 | x
CO[C@@H]1CN(C)C(=O)c2cc(NC(=O)c3ccccc3F)ccc2OC[C@@H](C)N(CC2CC2)C[C@@H]1C | x | x | x | x | 79* | x
O=C(Nc1ccc(Oc2ccccc2)cc1)c1csc([C@H]2C[C@H](O)[C@@H](CO)O2)n1 | 68* | x | -3 | x | 24 | x
O=C(C(Br)=Cc1ccccc1)c1ccccc1 | 13 | x | 6 | 6 | 86* | 6
CNC(=O)C[C@@H]1CC[C@@H]2[C@H](COc3ccc(NC(=O)C4CC4)cc3C(=O)N2C)O1 | 3[16.7 µM] | x | x | x | -37 | x
O=C(COC(=O)c1c2c(nc3ccccc13)CCN(Cc1ccccc1)C2)Nc1c(F)cccc1F | -23 | -21 | -10 | -3 | 73* | 15
Cc1noc(C)c1NC(=O)Nc1ccc2c(c1)C(=O)N([C@H](C)CO)C[C@H](C)[C@H](CN(C)C(=O)Nc1ccc(F)cc1)OCCCC[C@H](C)O2 | -17[16.7 µM] | x | x | x | 8 | x
C[C@H](CO)N1C[C@H](C)[C@H](CN(C)C(=O)c2ccccn2)Oc2ncc(C#Cc3ccccn3)cc2C1=O | -2[16.7 µM] | x | x | x | x | x
Cc1ccc(C(C(=O)NC(C)(C)C)N(Cc2cccs2)C(=O)c2csnn2)cc1 (stereo not drawn) | 79* | -8 | -1 | 26 | x | 14
CN1CCN(c2ccc(S(=O)(=O)N3CCCCC3)cc2NC(=O)/C=C/c2ccc(Cl)c([N+](=O)[O-])c2)CC1 | -3 | -4 | -9 | -12 | 88* | 5
CCC(=O)N1C[C@H](O)COC[C@H]2O[C@H](CC(=O)NCc3cc(F)cc(F)c3)CC[C@@H]21 | 1[16.7 µM] | x | x | x | -25 | x
CN1CC(=O)N2C(c3ccc(Cl)cc3)c3[nH]c4ccccc4c3C[C@H]2C1=O (stereo partly drawn) | 32 | -21 | u | -3 | 103* | 2
Cn1c(NCc2cc(Br)ccc2O)nc2ccccc21 | 16 | x | -3 | -6 | -42 | 1
Cc1sc2ncnc(Sc3nnnn3-c3ccccc3)c2c1C | x | -30 | -4 | 8 | x | 5
Cc1ccc(S(=O)(=O)Nc2ccc3c(c2)CC(=O)N([C@H](C)CO)C[C@H](C)[C@@H](CN(C)Cc2ccc(C(F)(F)F)cc2)O3)cc1 | 18[16.7 µM] | x | x | x | 42 | x
COc1ccc(NC(=O)Nc2ccc3c(c2)C(=O)N([C@@H](C)CO)C[C@H](C)[C@H](CN(C)Cc2ccc(C(F)(F)F)cc2)OCCCC[C@@H](C)O3)cc1 | 4[16.7 µM] | x | x | x | 57 | x
COC(=O)C1C=CC(OC2OC(COC(C)=O)C(OC(C)=O)C(OC(C)=O)C2OC(C)=O)n2c(=O)n(-c3ccccc3)c(=O)n21 (stereo not drawn) | -17 | 11 | -11 | 2 | 101* | 12
COc1cc2c(c(OC)c1OC)-c1ccc(SC)c(=O)cc1C(NC=O)CC2 (stereo not drawn) | -170 | -14 | 1 | -10 | 100* | -14

From PubChem BioAssay
